Measured values pooled from the literature.
Each line is one published result; the experiments were not run side by side.
Read-out: cell growth or viability

SMILES | cell line | test | setting | CC50
Nc1ccc(-c2ccc(Nc3cc(S(=O)(=O)O)c(N)c4c3C(=O)c3ccccc3C4=O)cc2)c(S(=O)(=O)O)c1 | BHK-21 | MTT | 42 h | 177 µM
COc1cc(Nc2ccnc3ccc(Br)cc23)cc(OC)c1OC | Vero | resazurin | – | 28.6 µM
Clc1ccc(CCC(Cn2ccnc2)Sc2c(Cl)cccc2Cl)cc1 (stereo not drawn) | Vero | WST-1 | 18 h | 34.9 µM
OCCCCCCC1COOC2(CCCCCCCCCCC2)OOC1 | BHK-21 | WST-1 | 72 h | 3.4 µM
Cc1cc(N)c2cc(NC(=O)Nc3ccc4nc(C)cc(N)c4c3)ccc2n1 | BHK-21 | MTT | 42 h | 49 µM
O=C(NCc1ccc(Cl)cc1)C1CC1c1ccccc1 (stereo not drawn) | BHK-21 | MTT | – | > 100 µM
Cc1cc(C)cc([C@@H]2C[C@H]2C(=O)NC(C(=O)NC2CC2)c2ccc(C)c(C)c2)c1 (stereo partly drawn) | BHK-21 | MTT | 24 h | ~10 µM
CC(=O)c1cccc(NC(=O)C(=O)[C@H](CC(C)C)NC(=O)[C@H](CC(C)C)NC(=O)[C@H](CC(C)C)NC(=O)OCc2ccccc2)c1 | Vero | ATP luminescence | 48 h | 17.7 µM
O=C(Nc1ncc([N+](=O)[O-])s1)c1ccco1 | BHK-21 | MTT | – | > 10 µM
C[C@H]1[C@H](OC(=O)CCC(=O)O)O[C@@H]2O[C@@]3(C)CC[C@H]4[C@H](C)CC[C@@H]1[C@@]24OO3 | Vero | WST-1 | 18 h | 29.2 µM
C=CC(=O)Nc1cccc(-c2snc3cc(-c4ccc(N)c(OC)c4)cnc23)c1 | Vero | resazurin | – | 21 µM
O=C(Nc1ncc([N+](=O)[O-])s1)c1cc(Cl)ccc1Cl | BHK-21 | MTT | – | > 100 µM
